Assay outcomes as filed in PubChem BioAssay.
An excerpt weighted towards active compounds, which were near 6.7% of everything screened.
T cruzi repl = inhibitors of intracellular T. cruzi growth, primary screen, luminescence, NIH3T3 host cells. T. cruzi beta-gal in NIH3T3, 90 h. inhibition, % (concentration not given with the values). hit rate 1.4% among 300,000. AID 1885, 2009;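 active = mean inhibition across valid replicates above about 55%, limit read from the data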;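 note: signal also drops with host cell toxicity which is not excluded here; 0% = plate median of DMSO wells and 100% = zero luminescence signal; higher percent means less beta-gal luminescence so fewer parasites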
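Material: NIH/3T3 host cells with β-galactosidase reporter T. cruzi; Input: 5,000 host fibroblasts per well; Medium: DMEM, 2% fetal bovine serum; Compound: 50 nL DMSO compound solution per well; Schedule: 3 h host attachment, then at least 90 h co-culture; Detection: luminescent β-galactosidase signal after 60 min lysis.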
GRIN3A LBD mod = binders of NR3A ligand-binding domain, primary screen, biophysical, differential scanning fluorimetry, uHTS; Glutamate receptor ionotropic, NMDA 3A (GRIN3A) ligand-binding domain; NR3A LBD differential scanning fluorimetry, Tm shift; 0% = protein alone, 100% = glycine-bound protein; Tm shift relative to glycine control, % at 25 µM; hit rate 2.5% among 340,000;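 active = melting temperature shift of at least 10% of the positive control shift, at one fixed dose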
Beta cell apopt = inhibitors of cytokine-induced beta cell apoptosis, primary screen, luminescence; protection from apoptosis, % (test concentration not listed); AID 435005, 2010; hit rate 0.8% among 300,000; INS-1E cytokine-induced death, ATP luminescence, 48 h; percent of positive-control rescue, neutral wells zero;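 active = Every replicate reaches about 75%, or at least half do and their mean reaches it too, limit read from the data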;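 note: 0% = cytokine-treated negative control wells and 100% = positive control rescue; higher means more ATP so stronger rescue from cytokine killing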
CHOP inh = inhibitors of CHOP promoter induction, primary screen, cell-based, unfolded protein response, luciferase reporter. CHO-K1 CHOP-promoter luciferase, tunicamycin-induced, 15-18 h. inhibition, % at 10 µM. hit rate 3.8% among 220,000. AID 2732, 2010;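 active = compounds that reduced the stress-induced luciferase reporter signal by more than about 70% of percent inhibition, limit read from the data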;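 note: 0% = tunicamycin plus vehicle and 100% = wells without tunicamycin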
PREPL inh = PREPL enzyme inhibitors, primary screen, biochemical, fluorescence polarization. Prolyl endopeptidase-like (Homo sapiens), Q4J6C6. recombinant PREPL, fluorescence polarization activity-based probe. inhibition, % at 5.96 µM. hit rate 0.68% among 320,000; in the data active = inhibition above about 43%;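 note: 0% = enzyme with DMSO and 100% = wells lacking enzyme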
Target sequence (Q4J6C6 whole entry, looked up): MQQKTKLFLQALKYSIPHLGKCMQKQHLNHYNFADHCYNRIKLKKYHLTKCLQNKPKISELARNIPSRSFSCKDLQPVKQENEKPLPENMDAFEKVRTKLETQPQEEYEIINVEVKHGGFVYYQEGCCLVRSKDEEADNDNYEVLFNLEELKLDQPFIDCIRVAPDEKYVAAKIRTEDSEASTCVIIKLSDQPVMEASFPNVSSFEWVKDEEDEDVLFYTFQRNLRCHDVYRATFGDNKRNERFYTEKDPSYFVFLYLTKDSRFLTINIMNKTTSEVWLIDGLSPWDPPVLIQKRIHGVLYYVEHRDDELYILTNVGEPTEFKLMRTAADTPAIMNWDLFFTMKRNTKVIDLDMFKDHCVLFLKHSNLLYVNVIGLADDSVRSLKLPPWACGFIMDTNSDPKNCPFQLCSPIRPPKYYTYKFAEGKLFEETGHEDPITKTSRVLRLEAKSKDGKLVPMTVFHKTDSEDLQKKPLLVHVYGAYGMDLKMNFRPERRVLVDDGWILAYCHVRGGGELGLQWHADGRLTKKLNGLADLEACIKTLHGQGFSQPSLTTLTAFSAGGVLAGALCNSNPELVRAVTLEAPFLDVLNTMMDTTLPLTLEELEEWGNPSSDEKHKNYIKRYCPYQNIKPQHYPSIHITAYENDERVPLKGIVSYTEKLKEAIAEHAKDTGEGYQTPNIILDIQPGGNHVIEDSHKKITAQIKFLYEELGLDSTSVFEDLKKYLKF
CSC inhib = cancer stem cell viability inhibitors, primary screen, luminescence | cancer stem cell-like cells viability | inhibition, % at 7.5 µM | hit rate 1.1% among 300,000 | AID 2717, 2010; in the data active = inhibition above about 75%; tested in HMLE shEcad cells
CHOP confirm = retest of CHOP induction inhibitors, confirmation, cell-based; inhibition, % at 10 µM; hit rate 45% among 2,100; shares compounds with CHOP inh; CHO-CHOP promoter luciferase reporter, tunicamycin-induced, luminescence;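 active = mean of three repeat readings of reporter signal inhibition above a set limit, cut at about 70% in these data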;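 note: 0% = tunicamycin plus vehicle and 100% = wells lacking tunicamycin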
Starred values were filed as active, the others as inactive; ? = inconclusive; . = not tested or not shown; ! = a repeat was not active.

SMILES	T cruzi repl	GRIN3A LBD mod	Beta cell apopt	CHOP inh	PREPL inh	CSC inhib	CHOP confirm
Cc1cc(/C=N/n2cnnc2)c(C)n1-c1ccc(OCc2ccc(F)cc2)cc1	41.5	0.2	.	.	16.0	.	110.8*
Cc1cc(-c2ccccc2)c2ccc(NC(=O)C(C)(C)C)nc2n1	10.8	-4.0	9.2	.	-6.1	-13.3	.
O=C1CC/C=C\C[C@@H](CC(=O)N(CCO)Cc2ccccc2)C(=O)N[C@H](Cc2c[nH]c3ccccc23)CO1	.	-1.4	-6.9	.	14.6	-10.2	.
Cc1cccc(N2CCN(C(=O)c3c(C)nn(Cc4ccccc4Cl)c3C)CC2)c1C	33.6	-4.7	2.9	102.6*	37.6	3.2	86.2*
Cc1cc(C2=NNC(=NC3CC3)SC2)c(C)n1-c1ccccc1F	31.6	-4.1	36.9	104.7*	7.0	9.6	124.7*
Cc1cc(S(=O)(=O)N2CCOCC2)ccc1OCC(=O)N1CCCC1	-7.3	0.2	-3.9	.	2.6	-5.6	.
Cc1cccc2cc(/C=N/NC(=O)c3ccncc3)c(Cl)nc12	0.0	1.0	6.4	-12.0	-2.8	-4.5	.
CCN(CC)CCn1c(SCC(=O)Nc2ccc(F)cc2)nc2c(sc3ccccc32)c1=O	10.0	.	-19.9	103.7*	-44.4	5.4	89.9*
CCN1CCN(c2cc(-c3ccccc3)nc3cc(-c4cccc(F)c4)nn23)CC1	36.2	2.7	8.0	65.4	11.2	?	.
COc1ccc2c(=O)c3c(=O)n(Cc4ccco4)c(-c4ccco4)nc3oc2c1	4.1	0.2	1.2	-6.0	5.1	-12.9	.
Cc1[nH]c2ccccc2c1/C=N/NC(=O)C1CC1(c1ccccc1)c1ccccc1 (centres undefined)	33.0	12.0*	25.5	106.1*	7.8	115.7*	100.9*
Cc1nc(COC(=O)c2cc(O)c3ccccc3c2O)cs1	-8.7	2.0	.	103.8*	.	.	119.7*
COc1ccc(CN2C(=O)c3ccc(C(=O)O)cc3C2=O)cc1	1.6	-1.0	-8.0	.	1.9	-9.0	.
CCCCCCCC(=O)N/N=C/c1cccnc1	-7.5	0.5	-1.6	17.1	-9.0	-3.6	.
Cc1cc(NC(=O)CSc2nnc(Nc3ccccc3)s2)no1	-11.9	-1.9	-2.6	14.0	5.2	.	.
O=C1NCN(c2ccccc2)C12CCN(CCCC(c1ccc(F)cc1)c1ccc(F)cc1)CC2	44.4	0.0	1.0	106.2*!	-4.3	78.5*	122.7*
N#Cc1ccc(CN2C(=O)NC3(CCCCCC3)C2=O)cc1	2.1	-0.3	-8.9	.	6.8	-12.2	.
Cn1ccsc1=NC(=O)c1cccc(C#N)c1	-2.9	-1.6	2.6	.	5.2	1.1	.
CN(CC(=O)Nc1n[nH]c(=S)s1)S(=O)(=O)c1cccc2cccnc12	-7.1	7.3	0.5	.	-5.9	-11.3	.
O=C(Nc1ccc(S(=O)(=O)Nc2ncccn2)cc1)C1CC(=O)N(c2ccc(Cl)cc2)C1 (centres undefined)	-2.9	-0.4	-4.9	.	-5.7	-18.2	.
CN(C)CCCn1c(SCC(=O)Nc2nc(-c3cccc(Br)c3)cs2)nc2ccccc2c1=O	68.3*	-5.1	14.8	105.6*	-144.5	?	104.6*
CC(CN1CCCC1)OC(=O)c1ccc(Br)cc1 (centres undefined)	7.1	1.9	-8.0	.	-10.2	-20.6	.
C(=N\Nc1nc(Nc2ccccc2)nc(Nc2ccccc2)n1)/c1cccnc1	42.9	26.7*	19.4	97.3*	-5.5	.	40.8
CNC(=S)N1CCN(CCNC2=CC(=O)CC(C)(C)C2)CC1	-4.1	0.9	4.5	6.2	-0.7	-1.7	.
O=c1c2nnn(-c3ccc(Br)cc3)c2ncn1Cc1ccccn1	12.3	-0.8	-3.7	3.1	3.7	2.9	.
SMILES	T cruzi repl	GRIN3A LBD mod	Beta cell apopt	CHOP inh	PREPL inh	CSC inhib	CHOP confirm
Cc1ccc(CNC(=O)c2ccc(OCC(C)C)cc2)n1C	-3.4	-1.8	-2.0	.	.	-5.7	.
COc1ccc(S(=O)(=O)Nc2ccccc2C(=O)NCc2cccnc2)cc1OC	-13.2	1.2	-3.0	.	6.2	5.6	.
CC1=C(C(=O)Nc2ccc(C)cc2C)C(c2ccc(Cl)cc2)n2nc(C(=O)OC(C)C)nc2N1 (centres undefined)	-9.4	-13.9	5.3	104.9*	1.5	-10.8	17.5
CC(c1ccccc1F)n1cc(C(=O)NCCCc2nc3ccccc3[nH]2)nn1 (centres undefined)	-0.4	-1.8	1.3	96.6*	0.5	13.6	19.9
COc1cc(-c2nc(-c3ccc(NC(=O)c4ccc5c(c4)OCO5)cc3)no2)cc(OC)c1OC	-9.0	-3.7	11.5	27.6	9.3	30.1	.
CCC(=O)Nc1ccc(C(=O)Cn2ncc(Cl)c(Cl)c2=O)cc1	49.5	0.9	-29.3	-33.2	17.4	?	.
C=C(C)C1Cc2c(C)nn(-c3cccc4ccccc34)c2C1 (centres undefined)	20.2	1.0	65.6	101.3*	0.5	95.6*	31.0
C/C(=N\NC(=O)c1nn(C)c(C)c1Br)c1ccc(NC(=O)c2ccoc2C)cc1	4.0	4.9	11.3	100.2*	-0.4	0.1	114.7*
CNS(=O)(=O)c1ccc(NC(=O)C2c3ccccc3Oc3ccccc32)cc1	-4.8	-7.5	-5.4	-4.5	6.4	-7.4	.
Cc1ccc(CNC(=O)c2ccc3c(=O)c(O)c(-c4ccc(C)cc4)[nH]c3c2)cc1	60.3*	-3.7	30.2	103.0*	-3.0	42.4	59.8
CC(OC(=O)CCCN=C1NS(=O)(=O)c2ccccc21)C(=O)Nc1ccccc1[N+](=O)[O-] (centres undefined)	3.1	-2.1	.	.	2.7	-16.0	.
CCNC(=S)N/N=C/c1cc(Br)cc(Br)c1OC	9.7	-3.1	-6.4	101.8*	15.7	.	79.5*
C/C(=N\NC(=O)c1cccnc1)c1ccc(OC2OCCOC2Oc2ccc(/C(C)=N/NC(=O)c3cccnc3)cc2)cc1 (centres undefined)	-3.5	-1.9	31.6	0.3	10.1	-3.6	.
CCOC(=O)Cc1cc(-c2ccc(O)cc2)nc2ccc3ccccc3c12	33.1	18.4*	-0.1	100.9*	0.4	58.2	96.2*
O=C(COC(=O)CNC(=O)c1ccc(Cl)cc1)Nc1cccc(S(=O)(=O)N2CCCC2)c1	-14.0	-0.4	-1.1	8.4	10.1	-3.7	.
COc1ccc(OCc2nnc(NC(=O)Nc3ccc(F)cc3)s2)cc1	-19.2	-2.5	-8.7	101.3*	0.6	2.8	-0.1
CCC(=O)N(Cc1ccc(S(N)(=O)=O)cc1)C1CC(=O)N(c2ccccc2)C1=O (centres undefined)	-7.1	-2.4	-0.7	12.5	-1.0	3.3	.
